Measurements published in publication PMC10570058 (Nucleic Acids Research, 2023).

Legend:
[1] = test system: Polθ ATPase domain binding to ssDNA; assay: Microscale thermophoresis
[2] = test system: Polθ recruitment to ssDNA in U2OS cells; assay: Laser micro-irradiation and immunofluorescence, Polθ recruitment to ssDNA; format: cell-based, human; conditions: 200 μM, 24 h, U2OS POLQ KO cells expressing Myc-Polθ
[3] = test system: Polθ-ATPase domain; assay: Thermal stability assay; format: binding; conditions: 500 μM compound vs DMSO
[4] = test system: RPE1 TP53−/−BRCA1−/− cells; assay: DNA fiber assay with S1 nuclease digestion; format: cell-based; conditions: 200 μM NVB vs vehicle
Outline: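 Cells (F12, 10% FBS) seeded 24 h, pulsed with 200 μM CldU for 30 min, washed, then 100 μM IdU for 2 h with test compound (200 μM) or DMSO added alongside. CSK permeabilisation 10 min RT. Nuclei were treated with 10 U/ml S1 nuclease (pH 4.6 buffer) for 30 min at 37°C or left undigested. Agarose-plug extraction was used, and ≥200 IdU tracks were scored per treatment (Mann–Whitney).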

[5] = biological target: Polθ ATPase domain (human) (UniProt O75417); assay: mass photometry

Chain of Polθ ATPase domain (O75417 67-894): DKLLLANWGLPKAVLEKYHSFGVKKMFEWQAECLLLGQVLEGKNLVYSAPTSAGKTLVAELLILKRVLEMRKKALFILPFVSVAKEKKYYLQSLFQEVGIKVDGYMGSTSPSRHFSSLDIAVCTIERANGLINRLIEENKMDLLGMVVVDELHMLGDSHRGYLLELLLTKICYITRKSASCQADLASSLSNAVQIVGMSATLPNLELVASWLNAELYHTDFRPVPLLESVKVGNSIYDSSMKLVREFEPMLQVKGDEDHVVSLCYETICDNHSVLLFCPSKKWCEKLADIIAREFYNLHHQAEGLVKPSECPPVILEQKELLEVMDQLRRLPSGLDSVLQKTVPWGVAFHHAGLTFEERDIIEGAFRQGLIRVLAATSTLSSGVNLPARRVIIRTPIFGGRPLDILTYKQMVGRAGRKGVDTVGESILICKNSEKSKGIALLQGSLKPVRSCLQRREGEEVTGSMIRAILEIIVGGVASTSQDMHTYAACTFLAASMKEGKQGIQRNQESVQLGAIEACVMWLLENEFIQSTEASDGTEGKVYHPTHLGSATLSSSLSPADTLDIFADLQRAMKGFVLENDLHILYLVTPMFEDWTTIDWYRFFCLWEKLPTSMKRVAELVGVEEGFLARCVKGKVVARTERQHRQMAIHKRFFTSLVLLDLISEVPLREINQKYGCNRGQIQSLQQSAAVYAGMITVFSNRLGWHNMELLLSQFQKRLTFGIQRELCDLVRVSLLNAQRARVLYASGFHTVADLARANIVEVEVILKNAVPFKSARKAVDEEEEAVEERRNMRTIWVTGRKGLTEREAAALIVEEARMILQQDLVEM

Nc1ncnc2c1ncn2[C@@H]1O[C@H](COP(=O)(O)OP(=O)(O)NP(=O)(O)O)[C@@H](O)[C@H]1O [AMP-PNP]
Effect on Polθ binding to ssDNA ([1]; 2000 μM AMP-PNP, MST buffer with 5 mM MgCl2): unable to block

CO[C@@H]1[C@@H](OC(N)=O)[C@@H](O)[C@H](Oc2ccc3c(O)c(NC(=O)c4ccc(O)c(CC=C(C)C)c4)c(=O)oc3c2C)OC1(C)C [NVB, Novobiocin]
Polθ blocked from being recruited to damage sites [2]: ~96%
Effect on Polθ binding to ssDNA ([1]; NVB 100-2000 μM in MST buffer, 120 mM KCl): dose-dependent inhibition
Change in the scattering peak maximum [3]: +2 °C
IdU track lengths following S1 nuclease treatment [4]: dramatic shortening

Polθ ATPase domain (from UniProt O75417 67-894) (domain or fragment)
stoichiometry N [5]: 4
